Blank lines part the entries; values can stand above or below the compound they belong to. The source made the active and inactive calls. The calls are words filed in the database; no cut-off is given here.
Legend:
Ca-Ski [1] = experiment: Antiproliferative activity human CaSki cells after 24 hrs by crystal violet staining; type: functional, cell-based
Method in brief: (§1)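 Cells in RPMI-1640 with 5% newborn calf serum, 37 °C, 5% CO2, exponential phase. Seeded at 7500 cells/well and grown 24 h, then exposed over a concentration range in ethanol vehicle; controls got 1% ethanol. After 24 h, crystal violet staining with absorbance at 590 nm. IC50 taken from the decrease in cell population.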

[2] = Antiproliferative activity human ViBo cells after 24 hrs by crystal violet staining; type: functional, cell-based; method in brief: as §1
HeLa [3] = experiment: Antiproliferative activity human HeLa cells after 24 hrs by crystal violet staining; type: functional, cell-based; method in brief: as §1
PBMC [4] = experiment: Antiproliferative activity human PBMC assessed as proliferating cells at 33.9 uM after 72 hrs using FITC-A staining by flow cytometry; type: cell-based
Method in brief: (§2)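 Enriched lymphocytes from one healthy donor: non-adherent cells kept after 1 h at 37 °C. Labelled with CFSE for 15 min at room temperature in the dark, quenched with NCS, washed. Plated at 2 × 10^5 cells/well, unstimulated, PHA-stimulated or treated, with ethanol 1% vehicle control. Five replicates, 72 h at 37 °C. Then 1% formaldehyde fixation and flow cytometry, ≥20,000 events.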

PBMC [5] = experiment: Antiproliferative activity human PBMC assessed as non-proliferating cells at 33.9 uM after 72 hrs using FITC-A staining by flow cytometry; type: cell-based; method in brief: as §2
Ca-Ski [6] = experiment: Cell cycle arrest at G1-phase in human CaSki cells at 29.5 to 33.9 uM after 24 hrs using propidium iodine staining by flow cytometry; type: functional, cell-based
Method in brief: (§3)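 Seeded at 10^5 cells/mL and grown 24 h, then exposed to 33.9 or 29.5 µM. Harvested with versene and fixed/permeabilized in 50% methanol in PBS. Treated with RNase (2.5 U/mL), stained with propidium iodide (0.2 mg/mL), DNA content analysed by G1, S, G2/M and SubG1.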

Ca-Ski [7] = experiment: Cell cycle arrest at S-phase in human CaSki cells at 29.5 to 33.9 uM after 24 hrs using propidium iodine staining by flow cytometry; type: functional, cell-based; method in brief: as §3
Ca-Ski [8] = experiment: Cell cycle arrest at G2/M-phase in human CaSki cells at 29.5 to 33.9 uM after 24 hrs using propidium iodine staining by flow cytometry; type: functional, cell-based; method in brief: as §3
Ca-Ski [9] = experiment: Induction of apoptosis in human CaSki cells assessed as increase in cell nuclei released from broken cell at 29.5 to 33.9 uM after 24 hrs using propidium iodine staining by flow cytometry; type: functional, cell-based; method in brief: as §3
Ca-Ski [10] = experiment: Induction of apoptosis in human CaSki cells assessed as decrease in DNA level at 29.5 to 33.9 uM after 24 hrs using propidium iodine staining by flow cytometry; type: functional, cell-based; method in brief: as §3
[11] = Cell cycle arrest at G2/M-phase in human ViBo cells at 29.5 to 33.9 uM after 24 hrs using propidium iodine staining by flow cytometry; type: functional, cell-based; method in brief: as §3
HeLa [12] = experiment: Cell cycle arrest at G2/M-phase in human HeLa cells at 29.5 to 33.9 uM after 24 hrs using propidium iodine staining by flow cytometry; type: functional, cell-based; method in brief: as §3
[13] = Cell cycle arrest at S-phase in human ViBo cells at 29.5 to 33.9 uM after 24 hrs using propidium iodine staining by flow cytometry; type: functional, cell-based; method in brief: as §3
HeLa [14] = experiment: Cell cycle arrest at S-phase in human HeLa cells at 29.5 to 33.9 uM after 24 hrs using propidium iodine staining by flow cytometry; type: functional, cell-based; method in brief: as §3
Ca-Ski [15] = experiment: Cytotoxicity against human CaSki cells assessed as LDH release at IC50 after 24 hrs by spectrophotometry; type: functional
[16] = Cytotoxicity against human ViBo cells assessed as LDH release at IC50 after 24 hrs by spectrophotometry; type: functional
HeLa [17] = experiment: Cytotoxicity against human HeLa cells assessed as LDH release at IC50 after 24 hrs by spectrophotometry; type: functional
[18] = Cytotoxicity against human PHA-stimulated lymphocytes assessed as LDH release at 33.9 uM after 72 hrs by spectrophotometry; type: cell-based; settings: lymphocyte
Method in brief: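 Lymphocytes exposed to compound or ethanol (10 µL/mL); PHA-activated lymphocytes (15 µL/mL) served as control. After 72 h, LDH released into the culture supernatant measured. Mean ± S.D. of three independent experiments with three repetitions.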

Ca-Ski [19] = experiment: Induction of apoptosis in human CaSki cells assessed as induction of active caspase-3 expression at 29.5 to 33.9 uM using FITC/DAPI staining by epifluorescence microscopy; type: functional, cell-based
Method in brief: (§4)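 Seeded at 5 × 10^4 cells/mL in RPMI-1640 with 5% NCS for 24 h, then treated with 33.9 or 29.5 µM. Formaldehyde fixation 15 min, 0.5% Triton X-100 permeabilization, blocking. Rabbit anti-active caspase-3 (1:50), then FITC goat anti-rabbit (1:200). DAPI counterstain; fluorescence microscopy.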

ViBo [20] = experiment: Induction of apoptosis in human ViBo cells assessed as induction of active caspase-3 expression at 29.5 to 33.9 uM using FITC/DAPI staining by epifluorescence microscopy; type: functional, cell-based; method in brief: as §4
HeLa [21] = experiment: Induction of apoptosis in human HeLa cells assessed as induction of active caspase-3 expression at 29.5 to 33.9 uM using FITC/DAPI staining by epifluorescence microscopy; type: functional, cell-based; method in brief: as §4
Ca-Ski [22] = experiment: Induction of apoptosis in human CaSki cells assessed as DNA fragmentation at IC50 after 24 hrs by TUNEL assay; type: functional, cell-based
ViBo [23] = experiment: Induction of apoptosis in human ViBo cells assessed as DNA fragmentation at IC50 after 24 hrs by TUNEL assay; type: functional, cell-based
HeLa [24] = experiment: Induction of apoptosis in human HeLa cells assessed as DNA fragmentation at IC50 after 24 hrs by TUNEL assay; type: functional, cell-based

IC50 (HeLa [3]): 29.5 µM
SMILES: CC(=O)O[C@H]1CC[C@@]2(C)C(=CC[C@H]3[C@@H]4C[C@H](OC(C)=O)[C@H]([C@H](C)C(=O)CC[C@@H](C)CO[C@@H]5O[C@H](CO)[C@@H](O)[C@H](O)[C@H]5O)[C@@]4(C)CC[C@@H]32)C1
Activity (Ca-Ski [1]): Dose-dependent effect
IC50 (Ca-Ski [1]): 33.9 µM
IC50 [2]: 29.5 µM
Activity (PBMC [4]): 72.09%
Activity (PBMC [5]): 27.91%
Activity (Ca-Ski [6]): inactive
Activity (Ca-Ski [7]): inactive
Activity (Ca-Ski [8]): inactive
Activity (Ca-Ski [9]): Active
Activity (Ca-Ski [10]): Active
Activity [11]: Active
Activity (HeLa [12]): Active
Activity [13]: Active
Activity (HeLa [14]): Active
Activity (Ca-Ski [15]): 1%
Activity [16]: 11%
Activity (HeLa [17]): 6%
Activity [18]: Non-toxic
Activity (Ca-Ski [19]): Active
Activity (ViBo [20]): Active
Activity (HeLa [21]): Active
Activity (Ca-Ski [22]): Active
Activity (ViBo [23]): Active
Activity (HeLa [24]): Active

SMILES: CC(=O)O[C@H]1CC[C@@]2(C)C(=CC[C@H]3[C@@H]4C[C@H](OC(C)=O)[C@H]([C@H](C)C(=O)CC[C@@H](C)CO)[C@@]4(C)CC[C@@H]32)C1
IC50 (Ca-Ski [1]): 47.1 µM
